# Experimental data taken from PMC7785655 (Toxicology, 2020).
# Like-named read-outs stand apart in the source and are kept apart here.
# Assays:
# [1] = Drug recovery from 2D cultures or LAMPS chip effluent; assay type: in vitro ADME; details: human, iCell hepatocytes
# Summary of the method: (§1)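 Hepatocytes were seeded from thaw at 2.75×10^6 cells/mL into fibronectin/collagen I-coated chips or 96-well plates, then overlaid with THP-1, EA.hy926 and LX-2 cells. Drugs in 0.1% DMSO vehicle were added on day 0. Chips were perfused at 15 μL/hour, and 2D media were exchanged daily for up to 10 days. Drugs in effluent or medium were quantified by LC-MS/MS and expressed as % of starting concentration. Values are mean±SEM, n=3–9.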
# [2] = test system: primary human hepatocytes; assay: Drug effects on viability and function in 2D monolayer cultures; assay type: cell-based; details: day 10; 2D cultures with primary hepatocytes; Tolcapone 88 μM, Trovafloxacin 150 μM, LPS 1 μg/mL
# [3] = test system: primary human hepatocytes; assay: Drug effects on viability and function; assay type: cell-based; details: both laboratories
# [4] = Drug recovery from 2D cultures or LAMPS chip effluent; assay type: in vitro ADME, human; details: human; for recovery: primary human hepatocytes, 2D cultures or LAMPS chips
# Summary of the method: as §1
# [5] = test system: primary human hepatocytes; assay: as above; assay type: in vitro ADME; details: primary human hepatocytes; effect most pronounced for these drugs
# Summary of the method: as §1
# [6] = test system: primary human hepatocytes; details: cited from earlier work
# [7] = Tolcapone 88 μM, 5 days, vs No Treatment
# [8] = 2D monolayer-cultured primary human hepatocytes
Compound,recovery [1] [%],recovery ([1]; LAMPS chips and 2D monolayer) [%],cell viability [2],recovery [4] [%],recovery in LAMPS chips compared with 2D monolayer cultures [5],also measured
N[C@@H]1[C@H]2CN(c3nc4c(cc3F)c(=O)c(C(=O)O)cn4-c3ccc(F)cc3F)C[C@@H]12 [Trovafloxacin],,,pronounced effects,~100,,effect on LDH ([3]; Trovafloxacin 150 μM): significant effects; effect on albumin ([3]; Trovafloxacin 150 μM): significant effects
CN(CCOc1ccc(CC2SC(=O)NC2=O)cc1)c1ccccn1 (centres unmarked) [Rosiglitazone],10 to 40,~100,,,,
CCc1ccc(CCOc2ccc(CC3SC(=O)NC3=O)cc2)nc1 (centres unmarked) [Pioglitazone],10 to 40,~100,,,lower recovery than 2D monolayer cultures,
Cn1c(=O)c2c(ncn2C)n(C)c1=O [Caffeine],,,,~100,,"effect on LDH levels ([6]; Caffeine 600 μM, previous study in Laboratory 2, different donor hepatocytes, ref Vernetti et al. 2016): reduced; effect on albumin [6]: without significant effect; effect on urea [6]: without significant effect"

# The next lines start with results.
recovery [1] [%],recovery ([1]; LAMPS chips and 2D monolayer) [%],Compound,cell viability [2],recovery [4] [%],recovery in LAMPS chips compared with 2D monolayer cultures [5],also measured
10 to 40,~100,Cc1ccc(C(=O)c2cc(O)c(O)c([N+](=O)[O-])c2)cc1 [Tolcapone],pronounced effects,,,"albumin production [3, 7]: statistically significant decrease; urea production [3, 7]: statistically significant decrease"
10 to 40,~100,Cc1c(C)c2c(c(C)c1O)CCC(C)(COc1ccc(CC3SC(=O)NC3=O)cc1)O2 (centres unmarked) [Troglitazone],,,lower recovery than 2D monolayer cultures,"recovery at 28 µM [4, 8]: > 10%; recovery at 1 day, 28 µM [4, 8]: < 1%"
